Data on eight molecules can be found in publication PMC9463373 (Heliyon, 2022).

Series [1] concerns Escherichia coli AG100. Nature of the series: Real-time ethidium bromide accumulation assay. The series is classed as cell-based. Particulars: E. coli AG100, ethidium bromide accumulation, minute 60, positive control 50 μM. In short, it runs like this: (§1)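 Bacteria were grown to OD600 0.6 (E. coli AG100 in LB; S. aureus in TSB), PBS-washed and resuspended in PBS. Test compound at ½ MIC (100 μM if MIC >100) in PBS with 2 μg/mL EB, mixed 1:1 with the suspension. Fluorescence (ex 525/em 615 nm) read each minute for 1 h. Positive controls: CCCP 50 μM (E. coli), reserpine 25 μM (S. aureus). RFI taken from the accumulation curves.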

In series [2] the target is P-glycoprotein (Homo sapiens, UniProt P08183). Nature of the series: Rhodamine 123 retention by flow cytometry. The class given is cell-based. In short, it runs like this: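 COLO 205 (parental) and multidrug-resistant COLO 320 cells at 2×10^6/mL in serum-free RPMI 1640. Test compound preincubated 10 min at room temperature, then rhodamine 123 (5.2 µM final) added for 20 min at 37 °C. Cells washed twice and resuspended in PBS. FL-1 mean fluorescence read by flow cytometry against an untreated baseline. Tariquidar positive control at 0.2 µM final. FAR = (MDR treated/MDR control)/(parental treated/parental control).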
Chain of P-glycoprotein (P08183 whole entry): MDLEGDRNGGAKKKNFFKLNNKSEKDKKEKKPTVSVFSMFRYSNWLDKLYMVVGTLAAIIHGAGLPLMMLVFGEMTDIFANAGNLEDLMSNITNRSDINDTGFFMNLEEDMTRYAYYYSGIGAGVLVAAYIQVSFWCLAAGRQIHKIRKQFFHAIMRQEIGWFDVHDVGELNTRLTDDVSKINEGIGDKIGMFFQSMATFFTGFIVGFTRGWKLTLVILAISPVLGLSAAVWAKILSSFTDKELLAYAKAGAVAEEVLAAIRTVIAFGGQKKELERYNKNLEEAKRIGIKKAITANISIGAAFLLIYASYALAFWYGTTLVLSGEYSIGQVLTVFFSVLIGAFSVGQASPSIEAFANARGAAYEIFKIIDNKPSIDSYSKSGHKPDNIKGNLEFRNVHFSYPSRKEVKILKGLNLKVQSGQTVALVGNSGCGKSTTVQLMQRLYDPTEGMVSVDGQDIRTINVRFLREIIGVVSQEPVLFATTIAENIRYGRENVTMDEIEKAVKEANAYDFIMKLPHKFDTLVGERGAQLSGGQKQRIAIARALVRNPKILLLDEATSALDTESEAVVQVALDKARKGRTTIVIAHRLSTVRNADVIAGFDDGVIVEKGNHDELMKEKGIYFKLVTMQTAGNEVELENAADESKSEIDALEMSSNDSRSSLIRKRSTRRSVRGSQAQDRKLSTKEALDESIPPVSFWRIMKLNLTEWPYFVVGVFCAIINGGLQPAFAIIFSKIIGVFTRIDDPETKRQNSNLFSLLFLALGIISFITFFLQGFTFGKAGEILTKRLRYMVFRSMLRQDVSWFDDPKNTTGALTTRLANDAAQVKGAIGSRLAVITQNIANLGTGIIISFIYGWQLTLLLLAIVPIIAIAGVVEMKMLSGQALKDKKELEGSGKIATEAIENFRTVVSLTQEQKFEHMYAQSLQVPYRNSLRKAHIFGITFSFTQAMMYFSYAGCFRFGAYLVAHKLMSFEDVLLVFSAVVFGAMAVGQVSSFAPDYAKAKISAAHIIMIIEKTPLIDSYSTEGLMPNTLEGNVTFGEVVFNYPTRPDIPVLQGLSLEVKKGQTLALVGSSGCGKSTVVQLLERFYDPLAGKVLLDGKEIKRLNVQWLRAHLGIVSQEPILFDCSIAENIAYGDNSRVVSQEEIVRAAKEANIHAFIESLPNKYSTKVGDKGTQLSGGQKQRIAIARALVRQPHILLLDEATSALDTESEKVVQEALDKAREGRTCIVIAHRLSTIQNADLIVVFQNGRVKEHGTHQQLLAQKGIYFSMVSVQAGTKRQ

In series [3] the test system is multidrug resistant COLO 320 colonic adenocarcinoma cells overexpressing the ABCB1 transporter. Nature of the series: Checkerboard combination assay with doxorubicin. The class given is cell-based, human. Particulars: for Type of interaction / Combination index (CI): with doxorubicin; for Combination index (CI): CI at ED50; for effects with doxorubicin (in words): at certain / particular concentrations. In short, it runs like this: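 Test compounds diluted against doxorubicin in a checkerboard on ABCB1-overexpressing COLO 320 cells (RPMI 1640, 10% heat-inactivated FBS), 6 × 10³ cells/well. Incubated 72 h at 37 °C in 5% CO2. MTT added for 4 h, then SDS in 0.01 M HCl overnight. OD read at 540/630 nm. CI at ED₅₀ by Chou-Talalay median-effect: CI <1 synergism, =1 additive, >1 antagonism.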

For series [4], the system named is Staphylococcus aureus ATCC. Nature of the series: Real-time ethidium bromide accumulation assay. The series is classed as cell-based. The method, boiled down:
as §1

Where [5] appears, read: concentration 2 μM, rhodamine 123.
[6] abbreviates: concentration 2 μM, rhodamine 123, COLO 320 vs COLO 205.
[7] abbreviates: concentration 20 μM, rhodamine 123.
[8] abbreviates: concentration 20 μM, rhodamine 123, COLO 320 vs COLO 205.
Where [9] appears, read: ratio 17.42:1, starting concentration 150 μM.
Setting [10] is: ratio 34.84:1, starting concentration 150 μM.
Setting [11] is: ratio 69.68:1, starting concentration 150 μM.
The mark [12] stands for this setting: ratio 139.36:1, starting concentration 150 μM.
The mark [13] stands for this setting: ratio 278.72:1, starting concentration 150 μM.
[14] abbreviates: ratio 557.44:1, starting concentration 150 μM.
The mark [15] stands for this setting: minute 60, ½ MIC concentration (or 100 μM).
Where [16] appears, read: ratio 23.2:1, starting concentration 200 μM.
Setting [17] is: ratio 46.4:1, starting concentration 200 μM.
[18] abbreviates: ratio 92.8:1, starting concentration 200 μM.
[19] abbreviates: ratio 185.6:1, starting concentration 200 μM.
[20] abbreviates: ratio 371.2:1, starting concentration 200 μM.
[21] abbreviates: ratio 742.5:1, starting concentration 200 μM.
Where [22] appears, read: ratio 18.4:1, starting concentration 80 μM.
[23] abbreviates: ratio 36.8:1, starting concentration 80 μM.
Setting [24] is: ratio 73.6:1, starting concentration 80 μM.
Setting [25] is: ratio 147.2:1, starting concentration 80 μM.
Setting [26] is: ratio 294.4:1, starting concentration 80 μM.
Setting [27] is: concentration 0.2 μM, positive control, rhodamine 123.

“Also recorded” adds a separate entry of the source.

As for `N#CC(C#N)=NNc1cccc(Cl)c1` [CCCP], the “relative fluorescence index (RFI)” value in series [1] worked out at 1.34.
With `CC(C)=CCOc1c2occc2cc2ccc(=O)oc12` [Compound 1, imperatorin], the “FL-1 (mean fluorescence intensity of the cells)” value in series [2] (setting [5]) is recorded as 11.30; in series [2] (setting [7]), 9.82. Further, the “FAR (fluorescence activity ratio)” value in series [2] (setting [6]) was determined as 1.47; in series [2] (setting [8]) it was 1.27. Moreover, the Type of interaction result in series [3] (setting [9]) is listed as “moderate antagonism”; in series [3] (setting [10]), “additive effect”; in series [3] (setting [11]), “moderate synergism”; in series [3] (setting [12]), “moderate antagonism”; in series [3] (setting [13]), “additive effect”; in series [3] (setting [14]) it was “additive effect”. The “Combination index (CI)” value was found to be 1.29 in series [3] (setting [9]); 1.06 in series [3] (setting [10]); 0.75 in series [3] (setting [11]); 1.24 in series [3] (setting [12]); 0.99 in series [3] (setting [13]); 0.99 in series [3] (setting [14]).
Take `COc1c2ccoc2c(OCC=C(C)C)c2oc(=O)ccc12` [Compound 2, phellopterin]: the “FL-1 (mean fluorescence intensity of the cells)” value is listed as 11.10 in series [2] (setting [5]) and 20.30 in series [2] (setting [7]). In addition, the “FAR (fluorescence activity ratio)” value in series [2] (setting [6]) came out at 1.44; in series [2] (setting [8]) it was 2.63. Further, in series [3], the “effects with doxorubicin (in words)” value is “antagonistic effects”. Besides, the Type of interaction entry in series [3] (setting [9]) was “Antagonism”; in series [3] (setting [10]), “moderate antagonism”; in series [3] (setting [11]) it was “moderate antagonism”; in series [3] (setting [12]), “antagonism”; in series [3] (setting [13]), “additive effect”; in series [3] (setting [14]) it was “additive effect”. The “Combination index (CI)” value is on record as 2.31 in series [3] (setting [9]); 1.40 in series [3] (setting [10]); 1.33 in series [3] (setting [11]); 1.54 in series [3] (setting [12]); 1.05 in series [3] (setting [13]); 1.03 in series [3] (setting [14]). The “relative fluorescence index (RFI)” value in series [4] (setting [15]) is 5.49.
Consider `COc1cc2ccc(=O)oc2cc1OC` [Compound 3, 6,7-dimethoxycoumarin], for which the “FL-1 (mean fluorescence intensity of the cells)” value was 8.01 in series [2] (setting [5]) and 15.60 in series [2] (setting [7]). The “FAR (fluorescence activity ratio)” value in series [2] (setting [6]) came to 1.04; in series [2] (setting [8]) it was 2.02. Further, the “effects with doxorubicin (in words)” value in series [3] is given as “synergistic effects; also recorded: antagonistic effects”. For the same molecule, the Type of interaction result in series [3] (setting [16]) is “antagonism”; in series [3] (setting [17]), “moderate antagonism”; in series [3] (setting [18]), “moderate synergism”; in series [3] (setting [19]), “moderate synergism”; in series [3] (setting [20]), “synergism”; in series [3] (setting [21]), “synergism”. Also, the “Combination index (CI)” value in series [3] (setting [16]) is given as 2.06; in series [3] (setting [17]), 1.22; in series [3] (setting [18]), 0.81; in series [3] (setting [19]) it was 0.75; in series [3] (setting [20]), 0.62; in series [3] (setting [21]), 0.60. The “relative fluorescence index (RFI)” value in series [4] (setting [15]) is on record as 1.04.
With `CC(C)=CCC/C(C)=C/COc1ccc2ccc(=O)oc2c1` [Compound 5, auraptene], the figures for the “FL-1 (mean fluorescence intensity of the cells)” value in series [2] (setting [5]) and in series [2] (setting [7]) were 13.60 and 30.80, respectively. In addition, the “FAR (fluorescence activity ratio)” value in series [2] (setting [6]) was found to be 1.76; in series [2] (setting [8]), 4.00. The “effects with doxorubicin (in words)” value in series [3] was “antagonistic effects”. The “Combination index (CI)” value in series [3] (ratio 9.2:1, starting concentration 80 μM) is 3.16; in series [3] (setting [22]), 8.37; in series [3] (setting [23]) it was 1.13; in series [3] (setting [24]), 1.72; in series [3] (setting [25]) it was 2.06; in series [3] (setting [26]) it was 5.30. Besides, the Type of interaction entry is recorded as “strong antagonism” in series [3] (setting [22]); “slight antagonism” in series [3] (setting [23]); “antagonism” in series [3] (setting [24]); “antagonism” in series [3] (setting [25]); “strong antagonism” in series [3] (setting [26]).
Regarding `CC1(C)O[C@H]2CC(=O)OC[C@]23[C@H]2CC[C@@]4(C)[C@H](c5ccoc5)OC(=O)[C@H]5O[C@]54[C@]2(C)C(=O)C[C@@H]13` [Compound 9, limonin], the “FL-1 (mean fluorescence intensity of the cells)” value in series [2] (setting [5]) is listed as 2.92; in series [2] (setting [7]), 10.00. Also, the “FAR (fluorescence activity ratio)” value in series [2] (setting [6]) is 0.38; in series [2] (setting [8]) it was 1.30.
For `COc1cc2c(cc1OC)CN(CCc1ccc(NC(=O)c3cc(OC)c(OC)cc3NC(=O)c3cnc4ccccc4c3)cc1)CC2` [Tariquidar, reference compound], in series [2] (setting [27]), the “FAR (fluorescence activity ratio)” value was 11.44 and the “FL-1 (mean fluorescence intensity of the cells)” value is reported as 88.20.
`COC(=O)[C@H]1[C@H]2C[C@@H]3c4[nH]c5cc(OC)ccc5c4CCN3C[C@H]2C[C@@H](OC(=O)c2cc(OC)c(OC)c(OC)c2)[C@@H]1OC` [reserpine, reference compound]: in series [4] (minute 60, positive control 25 μM), the “relative fluorescence index (RFI)” value came out at 2.77.
